Reference: ChEMBL document CHEMBL2034859, “Simple, fast and efficient synthesis of β-keto esters from the esters of heteroaryl compounds, its antimicrobial study and cytotoxicity towards various cancer cell lines” (Bioorg Med Chem Lett, 2012)

Experiments:
Format in all cases: functional
NCI-H460 [1] = assay: Cytotoxicity against human NCI-H460 cells at 10 uM after 48 hrs by WST-1 assay
Procedure, shortened: (§1)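 Cells from ATCC, grown in DMEM with 10% heat-inactivated FBS at 37 °C in humidified 5% CO2. Log-phase cells seeded at 5 × 10^3 cells/well and left to recover overnight, then exposed to varying compound concentrations for 48 h. Controls received medium with 0.2% DMSO vehicle. CCK-8 ([…]) reagent added at 5 µL/well for 2 h, then absorbance read.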

HCT-116 [2] = assay: Cytotoxicity against human HCT116 cells at 10 uM after 48 hrs by WST-1 assay
Procedure, shortened: (§2)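 Cells from ATCC were grown in DMEM with 10% heat-inactivated FBS at 37 °C in 5% CO2. Log-phase cells were seeded at 5 × 10^3 per well and left to recover overnight. They were then exposed to a range of compound concentrations for 48 h, with 0.2% DMSO as the vehicle control. CCK-8 (WST) reagent was added for 2 h and absorbance was measured.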

ACHN [3] = assay: Cytotoxicity against human ACHN cells at 10 uM after 48 hrs by WST-1 assay; procedure, shortened: as §2
Calu-1 = assay: Cytotoxicity against human Calu1 cells at 10 uM after 48 hrs by WST-1 assay; procedure, shortened: as §2
PANC-1 [4] = assay: Cytotoxicity against human PANC1 cells at 10 uM after 48 hrs by WST-1 assay; procedure, shortened: as §1
NCI-H460 [5] = assay: Cytotoxicity against human NCI-H460 cells at 0.01 uM after 48 hrs by WST-1 assay; procedure, shortened: as §1
NCI-H460 [6] = assay: Cytotoxicity against human NCI-H460 cells at 0.03 uM after 48 hrs by WST-1 assay; procedure, shortened: as §1
NCI-H460 [7] = assay: Cytotoxicity against human NCI-H460 cells at 0.1 uM after 48 hrs by WST-1 assay; procedure, shortened: as §1
NCI-H460 [8] = assay: Cytotoxicity against human NCI-H460 cells at 0.3 uM after 48 hrs by WST-1 assay; procedure, shortened: as §1
NCI-H460 [9] = assay: Cytotoxicity against human NCI-H460 cells at 1 uM after 48 hrs by WST-1 assay; procedure, shortened: as §1
NCI-H460 [10] = assay: Cytotoxicity against human NCI-H460 cells at 3 uM after 48 hrs by WST-1 assay; procedure, shortened: as §1
NCI-H460 [11] = assay: Cytotoxicity against human NCI-H460 cells at 30 uM after 48 hrs by WST-1 assay; procedure, shortened: as §1
HCT-116 [12] = assay: Cytotoxicity against human HCT116 cells at 0.01 uM after 48 hrs by WST-1 assay; procedure, shortened: as §2
HCT-116 [13] = assay: Cytotoxicity against human HCT116 cells at 0.03 uM after 48 hrs by WST-1 assay; procedure, shortened: as §2
HCT-116 [14] = assay: Cytotoxicity against human HCT116 cells at 0.1 uM after 48 hrs by WST-1 assay; procedure, shortened: as §2
HCT-116 [15] = assay: Cytotoxicity against human HCT116 cells at 0.3 uM after 48 hrs by WST-1 assay; procedure, shortened: as §2
HCT-116 [16] = assay: Cytotoxicity against human HCT116 cells at 1 uM after 48 hrs by WST-1 assay; procedure, shortened: as §2
HCT-116 [17] = assay: Cytotoxicity against human HCT116 cells at 3 uM after 48 hrs by WST-1 assay; procedure, shortened: as §2
HCT-116 [18] = assay: Cytotoxicity against human HCT116 cells at 30 uM after 48 hrs by WST-1 assay; procedure, shortened: as §2
ACHN [19] = assay: Cytotoxicity against human ACHN cells at 0.01 uM after 48 hrs by WST-1 assay; procedure, shortened: as §2
ACHN [20] = assay: Cytotoxicity against human ACHN cells at 0.03 uM after 48 hrs by WST-1 assay; procedure, shortened: as §2
ACHN [21] = assay: Cytotoxicity against human ACHN cells at 0.1 uM after 48 hrs by WST-1 assay; procedure, shortened: as §2
ACHN [22] = assay: Cytotoxicity against human ACHN cells at 0.3 uM after 48 hrs by WST-1 assay; procedure, shortened: as §2
ACHN [23] = assay: Cytotoxicity against human ACHN cells at 1 uM after 48 hrs by WST-1 assay; procedure, shortened: as §2
ACHN [24] = assay: Cytotoxicity against human ACHN cells at 3 uM after 48 hrs by WST-1 assay; procedure, shortened: as §2
ACHN [25] = assay: Cytotoxicity against human ACHN cells at 30 uM after 48 hrs by WST-1 assay; procedure, shortened: as §2
PANC-1 [26] = assay: Cytotoxicity against human PANC1 cells at 0.01 uM after 48 hrs by WST-1 assay; procedure, shortened: as §1

Compound: CCOC(=O)C(C)C(=O)c1cnccn1 (configuration not stated)
- Activity (NCI-H460 [1]): 87%
- Activity (HCT-116 [2]): 90%
- Activity (ACHN [3]): 67.4%
- Activity (Calu-1): 85.3%
- Activity (PANC-1 [4]): 92.1%
- Activity (NCI-H460 [5]): 3.6%
- Activity (NCI-H460 [6]): 6.7%
- Activity (NCI-H460 [7]): 14.2%
- Activity (NCI-H460 [8]): 38.6%
- Activity (NCI-H460 [9]): 44.6%
- Activity (NCI-H460 [10]): 55%
- Activity (NCI-H460 [11]): 100%
- Activity (HCT-116 [12]): 9.4%
- Activity (HCT-116 [13]): 18.8%
- Activity (HCT-116 [14]): 26.9%
- Activity (HCT-116 [15]): 32.3%
- Activity (HCT-116 [16]): 44.8%
- Activity (HCT-116 [17]): 92.2%
- Activity (HCT-116 [18]): 100%
- Activity (ACHN [19]): -23.4%
- Activity (ACHN [20]): -28.9%
- Activity (ACHN [21]): 19%
- Activity (ACHN [22]): 27.9%
- Activity (ACHN [23]): 46.2%
- Activity (ACHN [24]): 51.6%
- Activity (ACHN [25]): 82.3%
- Activity (PANC-1 [26]): 8.3%
